Bioassay records as filed in PubChem.
SUMO HTRF inh: inhibitors of in vitro SUMOylation cascade, primary screen, biochemical, HTRF, uHTS; SUMO-conjugating enzyme UBC9 (Homo sapiens), P63279; HTRF SUMOylation assay, SAE1/SAE2 + UBC9; inhibition, % at 35 µM; 0.36% of 290,000 active; in the data active = inhibition above about 50%, passing the limit was not always enough
SUMO1 PPI mod: modulators of SUMO1 protein-protein interactions, primary screen, biochemical, uHTS | Small ubiquitin-related modifier 1 (Homo sapiens), P63165 | SUMO1 binding to a labelled peptide, TR-FRET, 1 h | inhibition, % at 20 µM | 0.33% of 360,000 active | AID 602429, 2012; in the data active = inhibition above about 37%
Scp1 inh: Scp-1 phosphatase inhibitors, primary screen, biochemical, colorimetric, uHTS; Recombinant Scp1, phosphopeptide, malachite green phosphate absorbance; inhibition, % at 20 µM; 0.88% of 340,000 active;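 active = inhibition above about 50% at 20 µM, limit read from the data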;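 also: plate controls were DMSO wells with enzyme for no effect and wells lacking enzyme for full effect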
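Material – SCP-1 phosphatase catalytic domain, residues 76-261 · Buffer or medium – Acidic Tris acetate buffer with magnesium and detergent · Also added – Phospho 17-mer peptide substrate · Compound – single 20 µM dose, 1% DMSO · Times – 45 min room-temperature reaction, 5 min colour, 30 min stabiliser · Technique – Phosphate-binding colour reagent, absorbance read at 630 nm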
DNMT1 inh: human DNMT1 methyltransferase inhibitors, primary screen, biochemical, molecular beacon, fluorescence, HinP1I cleavage, uHTS. DNA (cytosine-5)-methyltransferase 1 (Homo sapiens), P26358. inhibition (reported as % activation of signal), % at 10 µM. 0.83% of 360,000 active; in the data active = inhibition above about 50%
LMPTP block: LMPTP phosphatase inhibitors, primary screen, biochemical, fluorescence intensity, uHTS; AID 651560, 2012; 0.22% of 360,000 active; inhibition, % at 20 µM; recombinant LMPTP-A, OMFP fluorogenic substrate; Low molecular weight phosphotyrosine protein phosphatase (Homo sapiens), P24666;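 active = compounds that cut the enzyme signal by at least half of the control window in the single-dose screen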;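 also: plate controls were DMSO wells with enzyme plus substrate for no effect and substrate without enzyme for full effect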
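Assay system: LMPTP-A phosphatase enzyme | Input: 0.625 nM enzyme | Also added: Fluorogenic phosphatase substrate OMFP at 400 µM final | Compound dosing: One test concentration per compound, 20 µM, with 3% DMSO overall | Schedule: 50 min enzyme reaction at room temperature, protected from light | Signal: Fluorescence intensity | Benchmarks: no-enzyme and uninhibited controls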
STEP block: STEP phosphatase inhibitors, primary screen, biochemical, fluorescence intensity, uHTS; inhibition, % at 20 µM; recombinant STEP, OMFP fluorogenic substrate; 0.25% of 360,000 active;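 active = inhibition at 20 µM, scaled per plate between control wells, above about 37%, limit read from the data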;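 also: 0% = DMSO with enzyme and substrate and 100% = substrate only without enzyme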
Target sequence (P54829 whole entry, looked up): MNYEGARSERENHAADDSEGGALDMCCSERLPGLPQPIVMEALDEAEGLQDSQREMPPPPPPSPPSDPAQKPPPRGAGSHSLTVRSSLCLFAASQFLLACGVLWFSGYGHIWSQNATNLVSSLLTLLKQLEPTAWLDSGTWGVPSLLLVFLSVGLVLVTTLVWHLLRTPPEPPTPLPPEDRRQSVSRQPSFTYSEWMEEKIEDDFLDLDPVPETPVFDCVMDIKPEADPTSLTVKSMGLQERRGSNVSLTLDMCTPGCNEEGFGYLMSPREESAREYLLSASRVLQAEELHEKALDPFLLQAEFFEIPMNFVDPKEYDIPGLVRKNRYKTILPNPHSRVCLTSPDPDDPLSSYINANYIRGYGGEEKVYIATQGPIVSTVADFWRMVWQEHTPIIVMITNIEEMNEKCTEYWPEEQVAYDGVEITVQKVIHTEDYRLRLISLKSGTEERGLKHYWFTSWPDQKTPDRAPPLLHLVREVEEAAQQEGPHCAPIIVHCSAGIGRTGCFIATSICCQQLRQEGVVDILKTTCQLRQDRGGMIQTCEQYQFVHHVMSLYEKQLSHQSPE
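medium = Bis-Tris buffer pH 6.0, 2.5 mM DTT, 0.005% Tween 20 | test system = STEP (striatal-enriched tyrosine phosphatase) enzyme, cell-free | measure = normalized % inhibition | compound dosing = 20 µM, 1% DMSO | also added = 25 µM OMFP | schedule = reaction 20 min, ambient temperature | measured by = fluorescence read at 480 nm ex / 540 nm em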
The depositor's hits bear a star; i = inactive; x = no result given. An excerpt weighted towards active compounds, which were near 1.9% of everything screened.

SMILES	SUMO HTRF inh	SUMO1 PPI mod	Scp1 inh	DNMT1 inh	LMPTP block	STEP block
CSc1nc(S(C)(=O)=O)nc2[nH]c(=O)[nH]c12	x	-1.6	-7.6	-0.6	-0.8	-1.7
CC(C)(C)C(=O)OCc1nc(-c2ccc(F)cc2)cs1	-3.0	-0.2	-14.1	5.8	2.6	1.8
CC(CC(=O)Nc1ccc2c(c1)c(=O)n(C)n2-c1cccs1)c1ccccc1 (stereo not drawn)	x	0.0	x	0.1	2.0	1.3
CCc1ccc(Nc2n[n+](-c3ccccc3)c(-c3ccc(N(CC)CC)cc3)s2)cc1	10.7	-70.6	9.3	67.7*	4.2	-5.2
Cc1cc(N2CCN(C(=O)Oc3ccc([N+](=O)[O-])cc3)CC2)c2ccccc2n1	x	-21.9	x	x	50.5*	x
COc1cc(C(=O)NS(=O)(=O)c2ccccc2C)ccc1Cc1cn(C)c2ccc(NC(=O)OC3CCCC3)cc12	72.5*	x	x	x	x	x
O=C(NC1CCCCC1)c1sc(=S)n2c1[nH]c(=O)c1ccccc12	23.9	10.5	80.0*	-6.0	18.6	7.6
Cc1ccc(C(C[N+](=O)[O-])c2c(C)[nH]n(-c3ccccc3)c2=O)cc1 (stereo not drawn)	71.2*	4.0	-2.1	-18.5	3.1	-1.7
N=C(N)c1ccc(/C=C/c2ccc(C(=N)N)cc2O)cc1	35.7	77.8*	-5.1	-7.3	65.0*	0.0
Cc1cc(-c2ccccc2)nc(Nc2nc3c(C)cccc3c(=O)[nH]2)n1	x	52.6*	-8.4	47.7	7.2	-0.2
CC1CCCCN1S(=O)(=O)c1ccc(C(=O)Nc2ccccc2-c2nc3ccccc3[nH]2)cc1 (stereo not drawn)	17.9	1.4	-17.2	-14.7	1.8	1.5
O=C(NCCc1ccccc1)C1Cc2c(-c3ccc(Cl)cc3)ccnc2O1 (stereo not drawn)	x	21.6	x	-6.4	-0.5	1.7
Cc1ccc(NC(=O)C2CCN(C(=O)c3cccs3)CC2)c(C)c1	-13.9	2.9	98.7*	2.0	-2.6	-1.8
COc1ccc(C(CNC(=O)c2cc(SC)ccc2Cl)N(C)C)cc1 (stereo not drawn)	-7.5	0.4	-18.8	1.3	5.5	-0.5
CSc1nc2n(n1)C(c1cccc(F)c1)C(C(=O)Nc1ccc(C)cc1C)=C(C)N2 (stereo not drawn)	35.2	-0.9	-12.1	38.0	-2.8	-8.2
O=C(N[C@@H]1C/C=C\C[C@H](CC(=O)N(CCO)Cc2ccccc2)C(=O)NC[C@@H](c2ccccc2)OC1=O)OCC1c2ccccc2-c2ccccc21	x	-7.0	-4.4	37.4	3.6	0.1
CCCN(CCC)C(=O)C(c1ccccc1)C1(O)CCCCC1 (stereo not drawn)	x	0.0	0.5	-1.2	-3.1	2.1
CCCCOc1ccc(C2C(C(=O)c3ccc(C)o3)=C(O)C(=O)N2Cc2ccco2)cc1 (stereo not drawn)	-1.4	-2.1	x	7.1	51.4*	3.8
O=C(N/N=C/c1ccc([N+](=O)[O-])o1)c1cn(-c2ccccc2)nc1-c1ccccc1	13.5	6.4	-3.1	32.4	1.2	-1.0
COc1cc(/C=C2\SC(=Nc3ccc(Cl)c(C(=O)O)c3)NC2=O)c(Br)c(Br)c1O	30.2	-21.4	53.1*	27.0	-22.8	26.7
CC1=CC(C)(C)N(C(=O)CSc2ncn[nH]2)c2ccc(C)cc21	0.8	43.2*	-7.2	-0.7	-1.0	0.2
C[N+]1(CC(=O)OCCCc2ccccc2)CCCCC1	5.7	0.6	23.5	-0.9	-1.0	-1.2
Cc1cc(O)c(C=O)c2c1C(=O)Oc1c(CO)c(O)c3c(c1O2)C(O)OC3=O (stereo not drawn)	96.5*	103.3*	77.2*	56.7*	56.8*	46.2*
O=C(COC(=O)c1cc([N+](=O)[O-])ccc1NCCO)c1ccc(Cl)cc1	-5.0	-15.7	-3.1	-2.4	1.2	-1.2
CC(Oc1ccccc1F)C(=O)NNC(=O)CCNC(=O)c1ccccc1Cl (stereo not drawn)	0.0	2.1	-3.1	-1.7	-0.9	-0.1
CCCCc1ccc(NC(=O)CSc2nc(=O)n(CCCN3CCOCC3)c3c2CCC3)cc1	x	6.3	-0.6	-2.0	-0.7	1.7
CCCCCOc1ccc(C2C(C(=O)c3ccc(C)o3)=C(O)C(=O)N2c2cc(C)on2)cc1 (stereo not drawn)	-9.0	4.4	-21.6	11.8	50.2*	3.8
